In article PMC6728149 (Science signaling, 2019):
“Also recorded” adds a separate entry of the source.

Columns and labels:
Type in all cases: cell-based, human
[1] = tested on: MYC Ser^62; assay: pMYC Ser62 immunoblot in MIA PaCa-2 cells; details: 30 min
Summary of the method: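 MIA PaCa-2 cells were exposed to CDK9 inhibitors for 30 min. Lysates were cleared at 18,000 x g, 15 min, 4 °C, and protein was quantified by Bradford. pMYC Ser62 and total MYC were immunoblotted.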

[2] = tested on: EGFP-MYC; assay: GPS-MYC degradation screen; details: 6 hours; for effect on EGFP-MYC stability in the GPS-MYC screen: 20 μM
Summary of the method: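 MIA PaCa-2 cells were lentivirally transduced with DsRed-IRES-EGFP-MYC and selected with 2 μg/ml puromycin. Frozen stocks were thawed, grown 2 days, then plated at 20,000 cells/well in 384-well plates. Next day, compound was given in DMEM/2% FBS for 6 h. Controls were DMSO, cycloheximide (final 7.5 μg/ml) and MG132 (final 3.75 μM). Cells were detached with Accumax (20 min, 37 °C) and read by plate flow cytometer for EGFP/DsRed. Values were normalized to control wells; run in duplicate.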

[3] = tested on: MYC mRNA; assay: MYC mRNA by qPCR; details: MIA PaCa-2 cells
Summary of the method: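 MIA PaCa-2 cells were compound-treated (6 h where stated). MYC mRNA was measured by qPCR, normalized to GAPDH or BACT mRNA, and analysed by the ddCT method.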

[4] = tested on: MYC; assay: MYC protein levels by immunoblot in MIA PaCa-2 cells; details: 6 hours
[5] = tested on: CDK8/19; assay: pSTAT1; details: MIA PaCa-2 cells
Summary of the method: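 CDK8/19 inhibition in compound-treated MIA PaCa-2 cells was read as pSTAT1 by immunoblot. Lysis was in 1% Triton buffer (25 mM Tris pH 7.4) with protease and phosphatase inhibitors; clarification was at 18,000 x g, 15 min, 4 °C. Blots are representative of at least three independent experiments.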

[6] = tested on: CDK9; assay: pPol II; details: MIA PaCa-2 cells, 6 hours
Summary of the method: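 After 6 h compound exposure, MIA PaCa-2 lysates were made in 1% Triton buffer, pH 7.4, with protease and phosphatase inhibitors, cleared at 18,000 x g, 15 min, 4 °C, and quantified by Bradford. pPol II and MCL-1 were immunoblotted as CDK9 signaling read-outs.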

Structure (SMILES) | effect on EGFP-MYC stability in the GPS-MYC screen [2] | endogenous MYC protein levels [4] | other results
CC(C)(C)c1cnc(CSc2cnc(NC(=O)C3CCN(CC(=O)NCCOCCOCCOCCNc4cccc5c4C(=O)N(C4CCC(=O)NC4=O)C5=O)CC3)s2)o1 (stereo not shown) [THAL-SNS-032] | – | – | MYC phosphorylation at Ser^62 [1]: decreased MYC phosphorylation at Ser^62
O=C(Nc1n[nH]c2nc(-c3ccco3)c(Br)cc12)C1CC1 [UNC10112671] | stabilized MYC | – | –
COC(=O)Nc1nc2ccc(Oc3ccc(NC(=O)Nc4ccccc4)cc3)cc2[nH]1 [UNC10112731] | increased EGFP-MYC without affecting DsRed | – | MYC mRNA levels [3]: not due to increased transcription; EGFP-MYC and endogenous MYC levels in GPS-MYC cells ([2]; secondary validation, flow cytometry and immunoblot): dose-dependent increase in EGFP-MYC and endogenous MYC levels
CN1CCN(C(=O)c2ccc3cc(CCNc4ncnc5ccc(C#N)cc45)ccc3c2)CC1 [Senexin B] | – | but not MYC protein levels | pSTAT1 (phosphorylation of STAT1 at S727) [5]: reduction in pSTAT1; MCL-1 protein levels [6]: absence of a reduction in MCL-1
CCOc1cc(N2CCC(O)CC2)ccc1Nc1ncc2c(n1)N(C)c1ccccc1C(=O)N2C [XMD8–92] | – | – | phosphorylation of RNA polymerase II (pPol II) at S2 [6]: did not reduce phosphorylation of the CDK9 substrate Pol II
COc1ncc2cc(C(=O)Nc3cc(C(=O)NCc4cccc(Cl)c4)ccc3Cl)c(=O)[nH]c2n1 [TC-S 7004] | – | failed to cause a dose-dependent loss of endogenous MYC protein | –
COc1cc(N2CCN(C)CC2)ccc1Nc1nccc(-c2cn(C)c3cnccc23)n1 [AZ191] | – | failed to cause a dose-dependent loss of endogenous MYC protein | –
CN(C)CCOc1ccc(-c2nc(-c3ccncc3)c(-c3ccc4c(c3)CC/C4=N\O)[nH]2)cc1.Cl.O [UNC10112687] | destabilized MYC | – | –
S=C(NCc1ccc2c(c1)OCO2)N1CCN(c2ncnc3c2oc2ccccc23)CC1 [amuvatinib] | – | did not increase endogenous MYC in a dose-dependent manner; also recorded: failed to cause a dose-dependent loss of endogenous MYC protein | –
